Assay results gathered from unrelated publications.
Each line is one published result; the experiments were not run side by side.
Target: Glycogen synthase kinase-3 beta (GSK3B, Homo sapiens, UniProt P49841)
Mode: inhibitor

| Compound | assay | test system | setting | inhibition [%] |
| --- | --- | --- | --- | --- |
| O=C(CSc1nc2nccnc2c(=O)n1CCc1ccccc1)Nc1nccs1 | enzyme activity | – | 10 µM | -5 |
| NS(=O)(=O)Cc1noc2ccccc12 | enzyme activity, ADP detection | – | 100 µM | 21.9 |
| CNc1cc(Oc2cc(C(=O)Nc3cc(N4CCN(C)CC4)cc(C(F)(F)F)c3)ccc2C)ncn1 | target engagement in cells, chemoproteomics | Huh-7 | 1 µM | -17.6 |
| COc1ccc(-c2nc3ccc(C4=NNC(=O)CC4C)cc3[nH]2)cc1 (stereo not shown) | enzyme activity, ADP detection | – | 100 µM | 21.5 |
| COc1cc2ncnc(Nc3ccc(Oc4ccccc4)c(C)c3C)c2cc1OC | enzyme activity | – | 1 µM | 4 |
| O=C1CN(/N=C/c2ccc(-c3ccc([N+](=O)[O-])cc3)o2)C(O)=N1 | enzyme activity, ADP detection | – | 100 µM | 31.2 |
| CN(C)C1CCN(CC#Cc2nn(C3CCCC3)c3nc(NCc4ccccc4)ncc23)C1 (stereo not shown) | enzyme activity, FRET | – | 0.1 µM | -4 |
| CSc1nc(C)c(-c2ccnc(Nc3ccc(N4CCOCC4)cc3)c2)[nH]1 | enzyme activity | – | 10 µM | 5.7 |
| COc1cc(-c2coc3cc(OC)c(OC)c(OC)c3c2=O)cc(OC)c1OC | enzyme activity, ADP detection | – | 100 µM | 3 |
| CCN(CC)CCNC(=O)c1c(C)[nH]c(/C=C2\C(=O)Nc3ccc(F)cc32)c1C | enzyme activity | – | 0.3 µM | -4 |
| CN(c1ncccc1CNc1nc(Nc2ccc3c(c2)CC(=O)N3)ncc1C(F)(F)F)S(C)(=O)=O | enzyme activity | – | 1 µM | 92.7 |
| C=CC(=O)Nc1cc(Nc2nccc(Nc3cc(Cl)c(F)cc3C(C)(C)O)n2)c(OC)cc1N1CC[C@@H](N(C)C)C1 | enzyme activity | – | 1 µM | 9 |
| c1ccc(CNc2nc(N3CCOc4ccccc43)nc3c2CCCC3)cc1 | target engagement in cells, chemoproteomics | – | 20 mM | -3.9 |
